Laboratory results reported in ChEMBL document CHEMBL1125205, “Phosphorus-containing inhibitors of HMG-CoA reductase. 2. Synthesis and biological activities of a series of substituted pyridines containing a hydroxyphosphinyl moiety” (J Med Chem, 1991).

Target: T1, 3-hydroxy-3-methylglutaryl-coenzyme A reductase (Rattus norvegicus, UniProt P51639)
T1 sequence (P51639 whole entry): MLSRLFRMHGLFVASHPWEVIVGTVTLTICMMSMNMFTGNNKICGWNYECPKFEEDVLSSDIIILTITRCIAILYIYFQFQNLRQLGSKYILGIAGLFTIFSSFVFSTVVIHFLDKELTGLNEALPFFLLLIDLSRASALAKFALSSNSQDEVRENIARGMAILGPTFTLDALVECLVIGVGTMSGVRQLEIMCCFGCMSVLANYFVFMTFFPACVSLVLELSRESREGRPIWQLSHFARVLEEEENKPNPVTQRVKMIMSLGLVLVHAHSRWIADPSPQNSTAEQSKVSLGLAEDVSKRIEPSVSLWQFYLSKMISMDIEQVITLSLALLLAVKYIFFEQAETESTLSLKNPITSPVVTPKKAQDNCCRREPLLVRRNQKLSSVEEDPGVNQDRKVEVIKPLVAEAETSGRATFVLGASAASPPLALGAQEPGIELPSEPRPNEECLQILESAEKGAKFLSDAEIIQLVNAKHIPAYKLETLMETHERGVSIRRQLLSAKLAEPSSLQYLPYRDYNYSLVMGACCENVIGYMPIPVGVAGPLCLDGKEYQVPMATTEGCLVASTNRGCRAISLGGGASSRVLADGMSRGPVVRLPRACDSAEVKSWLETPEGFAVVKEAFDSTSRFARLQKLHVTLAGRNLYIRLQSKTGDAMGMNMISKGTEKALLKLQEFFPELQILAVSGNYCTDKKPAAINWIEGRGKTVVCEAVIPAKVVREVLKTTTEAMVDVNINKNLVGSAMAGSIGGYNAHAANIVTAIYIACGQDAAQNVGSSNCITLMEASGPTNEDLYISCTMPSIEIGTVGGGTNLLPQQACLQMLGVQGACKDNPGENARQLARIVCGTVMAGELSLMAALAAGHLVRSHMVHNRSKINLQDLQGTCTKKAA
Assay: In vitro for inhibition of rat HMG-CoA reductase.
Conditions: read-out: I50
Outline: (§1)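 Enzyme source: hepatic microsomes from cholestyramine-fed Sprague-Dawley rats. Final assay conditions: 0.04 M potassium phosphate pH 7.2, KCl, sucrose, EDTA, 10 mM DTT, 1% DMSO, 50-200 µg microsomal protein. Microsomes were preincubated with 2.7 mM NADPH for 15 min at 37 °C, then with compound for 15 min. 100 µM 14C-[D,L]-HMG-CoA was then added for 20 min at 37 °C. Read-out: 14C-mevalonate, corrected by 3H-mevalonate recovery. I50 taken from composite dose-response regressions, 2-5 experiments.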

SMILES	IC50 [nM]
Cc1cc(F)ccc1-c1cc(-c2ccccc2)nc(C(C)C)c1/C=C/P(=O)(O)C[C@H](O)CC(=O)O	3.9
Cc1cc(F)ccc1-c1cc(-c2ccccc2)nc(C(C)C)c1C#CP(=O)(O)C[C@H](O)CC(=O)O	156
CC(C)c1nc(-c2ccccc2)c(C(C)C)c(-c2ccc(F)cc2)c1C#CP(=O)(O)C[C@H](O)CC(=O)O	9.8
Cc1cc(-c2cc(-c3ccccc3)nc(C(C)C)c2C#CP(=O)(O)C[C@H](O)CC(=O)O)ccc1F	22
CC(C)c1cc(-c2ccc(F)cc2)c(C#CP(=O)(O)C[C@H](O)CC(=O)O)c(C(C)C)n1	80.9
CC(C)c1cc(-c2ccccc2)nc(-c2ccc(F)cc2)c1/C=C/P(=O)(O)C[C@H](O)CC(=O)O	45.3
CC(C)(C)c1nc(-c2ccccc2)cc(-c2ccc(F)cc2)c1C#CP(=O)(O)C[C@H](O)CC(=O)O	68.4
O=C(O)C[C@@H](O)CP(=O)(O)C#Cc1c(-c2ccc(F)cc2)cc(-c2ccccc2)nc1C1CC1	90.9
CC(C)c1nc(C2CC2)cc(-c2ccc(F)cc2)c1C#CP(=O)(O)C[C@H](O)CC(=O)O	4.2
CCc1nc(-c2ccccc2)c(C)c(-c2ccc(F)cc2)c1/C=C/P(=O)(O)C[C@H](O)CC(=O)O	4.7
Cc1ccccc1-c1cc(-c2ccc(F)cc2)c(C#CP(=O)(O)C[C@H](O)CC(=O)O)c(C(C)C)n1	32.6
Cc1cc(-c2ccc(F)cc2)c(C#CP(=O)(O)C[C@H](O)CC(=O)O)c(C(C)C)n1	231
CC(C)c1nc(C2CCCCC2)cc(-c2ccc(F)cc2)c1C#CP(=O)(O)C[C@H](O)CC(=O)O	48.4
CC(C)c1nc(-c2cccs2)cc(-c2ccc(F)cc2)c1C#CP(=O)(O)C[C@H](O)CC(=O)O	14.6
Cc1c(-c2ccccc2)nc(C2CC2)c(CCP(=O)(O)C[C@H](O)CC(=O)O)c1-c1ccc(F)cc1	9.2
CC(C)c1nc2c(c(-c3ccc(F)cc3)c1C#CP(=O)(O)C[C@H](O)CC(=O)O)CCCc1ccccc1-2	14.4

Target: T1, 3-hydroxy-3-methylglutaryl-coenzyme A reductase
Assay: The compound was tested in vitro for inhibition of rat hepatic HMG-CoA reductase.
Type: functional
Conditions: read-out: I50
Outline: as §1

SMILES	IC50 [nM]
Cc1nc(-c2ccccc2)c(C)c(-c2ccc(F)cc2)c1COP(=O)(O)C[C@H](O)CC(=O)O	1300
CC(C)c1nc(C(C)(C)C)cc(-c2ccc(F)cc2)c1COP(=O)(O)C[C@H](O)CC(=O)O	1.4
CCc1nc(-c2ccccc2)c(C)c(-c2ccc(F)cc2)c1COP(=O)(O)C[C@H](O)CC(=O)O	19.4
O=C(O)C[C@@H](O)CP(=O)(O)OCc1c(-c2ccc(F)cc2)cc(-c2ccccc2)nc1C1CC1	29
Cc1c(-c2ccccc2)nc(C(C)C)c(COP(=O)(O)C[C@H](O)CC(=O)O)c1-c1ccc(F)cc1	5.1
Cc1c(-c2ccccc2)nc(C2CC2)c(COP(=O)(O)C[C@H](O)CC(=O)O)c1-c1ccc(F)cc1	1.3
CC(C)c1nc(-c2ccccc2)cc(-c2ccc(F)cc2)c1COP(=O)(O)C[C@H](O)CC(=O)O	12.7
CCc1c(-c2ccccc2)nc(C(C)C)c(COP(=O)(O)C[C@H](O)CC(=O)O)c1-c1ccc(F)cc1	2.5
CC(C)c1nc2c(c(-c3ccc(F)cc3)c1COP(=O)(O)C[C@H](O)CC(=O)O)CCCc1ccccc1-2	1.2
CC[C@H](C)C(=O)O[C@H]1C[C@H](O)C=C2C=C[C@H](C)[C@H](CC[C@@H](O)C[C@@H](O)CC(=O)[O-])[C@H]21.[Na+] [PRAVASTATIN SODIUM]	24

Species on record: Homo sapiens
Assay: The compound was tested for inhibition of Cholesterol synthesis from [14C]- Acetate in human skin fibroblasts
Type: functional
Conditions: read-out: I50
Outline: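 Human skin fibroblasts (passage 7-27) were plated at 5 × 10^5 cells/well and cultured 18 h. Sterol synthesis was induced by 24 h in serum-free MEM with 1.0% fatty acid-free BSA. Cells were preincubated with compound for 30 min (DMSO ≤1.0%), then given sodium [1-14C]acetate at 2.0 µCi/mL for 4 h. Label in the extracted cholesterol peak was compared with controls. I50 from composite curves of ≥2 experiments.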

SMILES	IC50 [nM]
CC[C@H](C)C(=O)O[C@@H]1C[C@@H](C)C=C2C=C[C@H](C)[C@H](CC[C@@H](O)C[C@H](O)CC(=O)[O-])C21.[Na+] (stereo partly drawn)	18.8

System: Rattus norvegicus
Assay: The compound was tested in vivo for inhibition of Cholesterol Biosynthesis from [14C]- acetate in rat after peroral administration.
Type: functional
Conditions: po

SMILES	ED50 [mg/kg]
CC[C@H](C)C(=O)O[C@@H]1C[C@@H](C)C=C2C=C[C@H](C)[C@H](CC[C@@H](O)C[C@H](O)CC(=O)[O-])C21.[Na+] (stereo partly drawn)	0.4
CC[C@H](C)C(=O)O[C@H]1C[C@H](O)C=C2C=C[C@H](C)[C@H](CC[C@@H](O)C[C@@H](O)CC(=O)[O-])[C@H]21.[Na+] [PRAVASTATIN SODIUM]	0.75

Species on record: Rattus norvegicus
Assay: The compound was tested for inhibition of Cholesterol synthesis from [14C]- Acetate in hepatocytes of rats.
Type: functional
Conditions: Hepatocyte, read-out: I50
Outline: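 Rat hepatocytes were freshly isolated by collagenase perfusion, 70-90% viable. Cells were suspended at 5 × 10^6 per 2.0 mL in Tris pH 7.4 incubation medium with cofactors; DMSO was ≤1.0% final. Incubation was with [14C]acetate (2 µCi/mL) for 2.0 h at 37 °C. Lipids were extracted by Bligh-Dyer and the percent of label in the cholesterol peak was compared with controls. I50 from composite curves of two or more studies.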

SMILES	IC50 [nM]
CC[C@H](C)C(=O)O[C@@H]1C[C@@H](C)C=C2C=C[C@H](C)[C@H](CC[C@@H](O)C[C@H](O)CC(=O)[O-])C21.[Na+] (stereo partly drawn)	146

System: not listed separately
Assay: It is the ratio of I50 fibroblasts to that of I50 hepatocytes.
Type: functional, Hepatocyte
Conditions: not given
Outline: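 Selectivity is the ratio of I50 in human skin fibroblasts to I50 in freshly isolated rat hepatocytes. Each I50 came from [14C]acetate incorporation into cholesterol, measured as percent inhibition versus controls from composite dose-response data.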

SMILES	Selectivity
CC[C@H](C)C(=O)O[C@H]1C[C@H](O)C=C2C=C[C@H](C)[C@H](CC[C@@H](O)C[C@@H](O)CC(=O)[O-])[C@H]21.[Na+] [PRAVASTATIN SODIUM]	31

System: Rattus norvegicus
Assay: The compound was tested in vivo for inhibition of Cholesterol Biosynthesis from [14C]- acetate in rat after intravenous administration.
Type: functional
Conditions: not given
Outline: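 Male Sprague-Dawley rats (200-300 g) were kept on a reverse light cycle. Salt forms were given iv into the tail vein in saline, 5 min before ip sodium [1-14C]acetate (25 µCi/100 g), dosed 2 h before mid-dark. Blood was taken 2 h after mid-dark. Read-out: 14C nonsaponifiable plasma lipid per mL versus controls, 4-5 rats/group. ED50 from log dose regressions, mean of ≥2 experiments.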

SMILES	ED50 [mg/kg]
CC[C@H](C)C(=O)O[C@@H]1C[C@@H](C)C=C2C=C[C@H](C)[C@H](CC[C@@H](O)C[C@H](O)CC(=O)[O-])C21.[Na+] (stereo partly drawn)	0.033
CC[C@H](C)C(=O)O[C@H]1C[C@H](O)C=C2C=C[C@H](C)[C@H](CC[C@@H](O)C[C@@H](O)CC(=O)[O-])[C@H]21.[Na+] [PRAVASTATIN SODIUM]	0.053
